Compound activity: PubChem BioAssay, several laboratories
Most compounds without a hit are left out; they make up all but 2% or so of the library.
TRPML3 ag – human TRPML3 channel agonists, primary screen, cell-based, HEK293 TRPML3-YFP, Fluo-8 calcium fluorescence, 3 µM | 100% = the carbachol control signal | activation, % at 3 µM | actives 0.29% (n = 220,000) | AID 1448, 2008;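 active means activation above its plate's cutoff, the mean activation of the plate's test wells plus 3 SD, cut at about 12% in these data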
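Test system: HEK293 cells stably carrying human TRPML3-YFP; Doses: single dose, 3 µM final nominal compound, 0.3% DMSO final; Schedule: dye loading 1 h 37 °C then 30 min ambient, 125 s read; Technique: Fluo-8 calcium fluorescence; Benchmarks: high control carbachol 87 µM, low control DMSO.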
CRFBP-R2 agonist – agonists of CRF-BP/CRF-R2 complex, primary screen, cell-based, HEK293, calcium dye fluorescence, uHTS; calcium dye fluorescence (FLIPR); percent of saturating CRF peptide response; activation, % at 13.2 µM; actives 0.46% (n = 350,000); AID 588473, 2011;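 active means activation of at least 50%, plus an integration ratio under a set limit after plate pattern correction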
GPR7 antag – GPR7 receptor antagonists, primary screen, cell-based, fluorescence, single concentration. Neuropeptides B/W receptor type 1 (Homo sapiens), P48145. GPR7-expressing cells, fluorescence antagonist assay. inhibition, % at 4.4 µM. actives 1.1% (n = 290,000). AID 1861, 2009; in the data active means inhibition above about 16%, passing the limit was not always enough;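 further: cells stimulated with the agonist NPW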
Target sequence (P48145 whole entry, looked up): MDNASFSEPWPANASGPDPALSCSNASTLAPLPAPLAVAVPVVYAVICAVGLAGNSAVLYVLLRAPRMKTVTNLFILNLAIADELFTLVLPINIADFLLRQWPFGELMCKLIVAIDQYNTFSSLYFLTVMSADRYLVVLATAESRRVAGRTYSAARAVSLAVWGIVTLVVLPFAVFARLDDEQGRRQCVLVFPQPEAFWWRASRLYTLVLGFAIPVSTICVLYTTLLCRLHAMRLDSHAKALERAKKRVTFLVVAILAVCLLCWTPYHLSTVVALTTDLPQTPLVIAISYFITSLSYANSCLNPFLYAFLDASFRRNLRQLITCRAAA
TRPN1 ag – zebrafish TRPN1 channel agonists, primary screen, cell-based, HEK293, calcium fluorescence; transient receptor potential cation channel N1 (TRPN1/NompC), Danio rerio; HEK293 zebrafish TRPN1-YFP, Fluo-8 calcium fluorescence; 100% = response to 87 µM carbachol; activation, % at 3 µM; actives 0.18% (n = 220,000);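 active means activation above its plate's cutoff, the mean activation of test wells on that plate plus 3 SD, cut at about 19% in these data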
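Material – zebrafish TRPN1-YFP in HEK293 cells · Doses – 3 µM single point · Schedule – dye 1 h 37 °C plus 30 min RT · Signal – Fluo-8 calcium fluorescence, excitation 470-495 nm, emission 515-575 nm · Read-out – % activation versus carbachol response · Control set – carbachol high, DMSO low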
CRFR2-BP antag – antagonists of CRF-BP/CRF-R2 complex, primary screen, cell-based, HEK293, calcium dye fluorescence, uHTS; CRF-induced calcium fluorescence; inhibition, % at 11.8 µM; actives 0.59% (n = 350,000);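 active means inhibition of the ligand-induced calcium signal above about 50% at the single tested concentration, limit read from the data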
Numbers stand for hits; 0 = inactive; - = no result given.

SMILES	TRPML3 ag	CRFBP-R2 agonist	GPR7 antag	TRPN1 ag	CRFR2-BP antag
COc1ccc(C#Cc2c(-c3ccccc3)n(-c3ccccc3)c3ccc(CO)cc23)cc1	-	0	-	-	118
COc1cccc(-n2nc(C(N)=O)c(O)cc2=O)c1	0	0	0	0	0
O=C(c1cccc(NS(=O)(=O)c2ccc(F)c(F)c2)c1)N1CCN(C(c2ccccc2)c2ccccc2)CC1	0	0	0	0	62
O=C1/C(=C\c2cc(Br)cc(Br)c2O)SC(=S)N1Cc1ccccc1	-	0	0	-	63.6
COc1cccc(C(=O)Nc2ccc3c(c2)CCCN3C(=O)c2cccs2)c1OC	-	0	0	-	0
Nc1ccc2c3c(cccc13)C(=O)N(c1ccccc1)C2=O	111.2	235.2	0	125.4	0
COc1ccc(-c2cc3ccccc3[nH]2)cc1	0	0	0	0	59.7
O=c1[nH]c2cc3c(cc2cc1C(c1nnnn1C1CCCCC1)N1CCSCC1)OCCO3 (configuration not stated)	0	54	0	0	0
CC(C)(C)c1csc(N/N=C/c2ccc(O)cc2)n1	-	0	0	-	0
CS(=O)(=O)Oc1ccc(Br)c2cccnc12	0	0	0	0	62.3
COc1ccc(S(=O)(=O)N(C)c2ccc(C(=O)Nc3cccnc3)cc2)cc1OC	-	0	0	-	0
CC1(C)Cc2c(sc(NC(=O)C(=O)N3CCN(CCO)CC3)c2C(N)=O)CO1	-	0	0	-	0
O=C(O)c1cccc2cc(-c3ccccc3)oc(=O)c12	-	0	0	-	0
COc1ccc(C2NC(=O)NC(C)=C2C(=O)OC2CCC(C)CC2)cc1 (configuration not stated)	-	0	0	-	0
Cc1c(CCOC(=O)c2cc([N+](=O)[O-])cc([N+](=O)[O-])c2)sc[n+]1CC(=O)c1ccccc1	0	0	0	0	0
N/C(Cc1ccccc1Sc1ccccc1)=N\O	0	0	0	0	61
Cc1ccc(S(=O)(=O)N(Cc2ccccc2)Cc2ccco2)cc1	45	0	0	0	0
CC1=Nc2ccccc2/C1=C\c1sc(Nc2ccc(C)cc2)nc1O	0	0	19	0	0
O=C(CCOc1ccccc1)Nc1ccc([N+](=O)[O-])cc1	0	0	0	0	67.0
CCCNC(=O)Cn1c(=O)/c(=C\c2ccc(-c3ccc([N+](=O)[O-])cc3)o2)s/c1=C\C(=O)C(C)(C)C	0	356	0	0	0
COC(=O)c1ccc2c(c1)C(C)(C)C(/C=C/c1ccc(O)cc1)=[N+]2C	0	51.2	0	0	0
c1ccc2c(c1)nc(N1CCCCCC1)c1nncn12	-	0	-	-	0
O=[N+]([O-])c1cc(Br)ccc1C[n+]1ccccc1	-	0	-	-	0
O=C1c2ccccc2OC2(C=Cc3ccccc3O2)N1Cc1ccccc1 (configuration not stated)	0	0	0	0	56
CCOC(=O)c1sc(NC(=S)NC(=O)c2cccc(OC)c2)nc1C	-	58.1	0	-	0
SMILES	TRPML3 ag	CRFBP-R2 agonist	GPR7 antag	TRPN1 ag	CRFR2-BP antag
O=C(CN1C(=O)c2ccccc2S1(=O)=O)NC1CCCCCC1	0	0	0	0	0
CCn1c(=O)c(C(=O)NNC(=O)c2ccc(Cl)cc2Cl)c(O)c2ccccc21	-	0	0	-	0
CN(C(=O)c1cccc(NC(=O)Cc2ccc(NC(=O)C3CCCN(C(=O)CCc4ccccc4)C3)cc2)c1)C1CCCCC1 (configuration not stated)	-	0	-	-	67.3
COc1ccc(S(=O)(=O)N2CCOCC2)cc1NC(=O)COC(=O)CCS(=O)(=O)c1ccc(C)cc1	-	0	-	-	0
O=C1C=CC(=O)N1Cc1ccccn1	-	0	-	-	0
O=C(Cn1nnnc1CN1CCOCC1)N1CCC(c2cccc(Cl)c2)C1 (configuration not stated)	-	0	0	-	0
N/C(=N\OC(=O)c1cccc(Cn2cc(C(F)(F)F)ccc2=O)c1)c1ccccc1	0	0	0	0	0
CCSC(=O)N(CC)CC(=O)Nc1c(CC)cccc1CC	0	0	21	0	0
O=C(/C(=C/c1ccc(Cl)cc1)c1nc2ccccc2[nH]1)c1cccs1	0	0	25	0	0
COc1cccc(-n2nc(C#N)c(Cl)cc2=O)c1	0	0	41	0	74
CNc1nc(NC)nc(NNC(=O)c2ccccc2)n1	-	0	-	-	50.8
Oc1cccc2c3c(oc12)CCCC3	-	0	-	-	0
Cc1ccc(C)c(C(=O)N(Cc2nc(-c3ccc(Cl)cc3)no2)C(C)C)c1	28	0	0	0	0
CCC(C)(C(=O)NC1CCCC1)N(C(=O)CNC(C)=O)c1ccccc1 (configuration not stated)	0	0	19.2	0	0
O=C(O)C(Cc1c[nH]c2ccccc12)NS(=O)(=O)c1ccc(F)cc1 (configuration not stated)	-	0	-	-	0
CCN(CC)c1ccc(NC2=C(Cl)C(=O)c3ccccc3C2=O)cc1	0	0	0	0	59
O=C1CSC(=S)N1/N=C/c1cc(Br)c(O)c(Br)c1	-	184.9	0	-	0
O=C(Nc1cccc(Cl)c1Cl)c1ccccc1OCC(=O)N1CCOCC1	-	0	0	-	0
CCN1C(c2ccccc2)C(C)C(=O)C(C)C1c1ccccc1 (configuration not stated)	0	0	0	0	57.0
Cc1cc(C)c(OCC(=O)OCC(=O)NC2CCC(C)CC2)c(C)c1 (configuration not stated)	-	0	-	-	0
CCCCOc1ccc(C(=O)Oc2ccc(C)nc2)cc1	0	0	0	0	0
Cn1c(=O)c2c(nc(Br)n2Cc2ccccc2Cl)n(C)c1=O	0	0	19	0	0
CCC(C)(C(=O)NC1CCCCC1)N(C(=O)c1ccccn1)c1ccccc1 (configuration not stated)	0	0	0	0	0
COc1ccc(C(=O)Nc2ccc(Cl)c(S(=O)(=O)N3CCOCC3)c2)cc1	-	0	-	-	0
O=C(CSc1nc(=O)n(CCCN2CCOCC2)c2c1CCC2)Nc1cccc(F)c1	-	0	-	-	0
C=CCNC(=O)c1c(Br)cnn1-c1ccc(C)cc1	0	0	18.4	0	0
CCOC(=O)CC1C(=O)NCCN1c1nc2ccc(C)cn2c(=O)c1/C=C1\SC(=S)N(C(C)CC)C1=O (configuration not stated)	0	-	0	20.3	-
Cc1cccc(OCC(=O)Nc2ccc3c(c2)OCCO3)c1	0	0	0	0	0
